The nature of the assay: Displacement of [3H]epibatidine from nAChR in rat cerebral cortex. In kind it is tissue-based. Put shortly:
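Rat cerebral cortex membranes used as receptor source; competition binding against the radioligand [3H]epibatidine. Ki values given as mean ± SEM of three experiments, each run in triplicate.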
(Displacement assays read how much labelled ligand stays bound in the presence of the test substance.)

By Ki is commonly meant a measure of affinity in units of concentration, obtained from inhibition or displacement. The compound `COCCOCCOC(=O)N1CC[N+](C)(C)CC1` returned a Ki of 8.2 µM.

In turn, `CN1CCC[C@H]1COc1cncc(C#CCO)c1` showed a Ki of 0.0031 µM.

For the compound `COCCOCCOCCOCC#Cc1cncc(OC[C@@H]2CCCN2C)c1`, the affinity corresponds to a Ki of 0.015 µM. Against the preceding compound, the Ki is about 4.8-fold higher.

In the case of `COCCOCCOCCOCCOCCOCCOCC#Cc1cncc(OC[C@@H]2CCCN2C)c1`, the inhibition constant (Ki) was found to be 0.063 µM. Against the preceding compound, the Ki is about 4.2-fold higher.

In turn, `COCCOCCOCCOCCOCCOC(=O)N1CC[N+](C)(C)CC1` had a Ki of 38 µM.

`COCCOCCOCCOC(=O)N1CC[N+](C)(C)CC1`: affinity was put at a Ki of 48 µM.

Compound `COC(=O)NCC[N+](C)(C)C` came in with a Ki of 14 µM.

Take `COCCOCCOCCOCCOCC#Cc1cncc(OC[C@@H]2CCCN2C)c1`: the Ki was 0.03 µM.

In the case of `COCCOCCOCCOCCOCCOC(=O)NCC[N+](C)(C)C`, the Ki is 190 µM.

Turning to `COCCOCCOCCOCCOC(=O)N1CC[N+](C)(C)CC1`, the Ki worked out at 26 µM. This Ki lies about 7.3-fold lower than the previous one.

In the case of `COCCOCCOCCOCCOCCOCCOC(=O)N1CC[N+](C)(C)CC1`, the affinity, expressed as Ki, was 19 µM.

The compound `COCCOC(=O)N1CC[N+](C)(C)CC1` returned a Ki of 3 µM.

The compound `COCCOCCOCC#Cc1cncc(OC[C@@H]2CCCN2C)c1` came in with an inhibition constant Ki of 0.0075 µM.

On to `COCC#Cc1cncc(OC[C@@H]2CCCN2C)c1`, for which the Ki stood at 0.0047 µM.

Compound `COCCOC(=O)NCC[N+](C)(C)C` registered a Ki of 54 µM.

With `COCCOCCOCCOC(=O)NCC[N+](C)(C)C`, the inhibition constant Ki amounted to 70 µM.

As for `CC(=O)N1CC[N+](C)(C)CC1` [ACETYLDIMETHYLPIPERAZINIUM IODIDE], the inhibitory constant (Ki) turned out to be 3.6 µM.

Compound `COC(=O)N1CC[N+](C)(C)CC1` had an inhibition constant Ki of 0.67 µM.

`COCCOCCOCCOCCOC(=O)NCC[N+](C)(C)C` gave an inhibitory constant (Ki) of 150 µM.

On to `COCCOCCOCCOCCOCCOCCOC(=O)NCC[N+](C)(C)C`, for which affinity was put at a Ki of 30 µM.

`COCCOCCOCCOCCOCCOCC#Cc1cncc(OC[C@@H]2CCCN2C)c1` showed a Ki of 0.04 µM.

`COCCOCCOC(=O)NCC[N+](C)(C)C`: the inhibition constant Ki is 32 µM.

`COCCOCC#Cc1cncc(OC[C@@H]2CCCN2C)c1`: the affinity corresponds to a Ki of 0.015 µM. Against the preceding compound, the Ki is about 2100-fold lower.

These data come from ChEMBL document CHEMBL1782030, “Polyethylene glycol-based homologated ligands for nicotinic acetylcholine receptors” (Bioorg Med Chem, 2008).
